In ChEMBL document CHEMBL1134066, “A new structural class of selective and non-covalent inhibitors of the chymotrypsin-like activity of the 20S proteasome” (Bioorg Med Chem Lett, 2001):

Organism: Homo sapiens
Test: In vitro inhibitory concentration against Chymotrypsin-like activity of the purified human placenta 20S Proteasome
Format: functional
In short: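 Purified human placenta 20S proteasome; chymotrypsin-like activity measured by cleavage of the fluorogenic substrate Suc-Leu-Val-Tyr-AMC (AMC release). Trypsin-like (Boc-Leu-Arg-Arg-AMC) and post-glutamyl-peptide hydrolytic-like (Z-Leu-Leu-Glu-AMC) substrates were used for the parallel selectivity assays.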

Row | Structure (SMILES) | IC50 [µM]
1 | COc1ccc(CN[C@@H](C(=O)N[C@H](C(=O)NCc2ccc(OC)cc2O)C(C)C)[C@H](O)[C@H](Cc2ccccc2)NC(=O)[C@@H](NC(=O)CCc2cccc(N)c2)C(C)(C)C)cc1 | 0.6
2 | COc1ccc(CN[C@@H](C(=O)N[C@H](C(=O)NCc2ccc(OC)cc2O)C(C)C)[C@H](O)[C@H](Cc2ccccc2)NC(=O)[C@@H](NC(=O)OCc2cc(C)cc(C)c2)C(C)(C)C)cc1 | 1.1
3 | COc1ccc(CN[C@@H](C(=O)N[C@H](C(=O)NCc2ccc(OC)cc2O)C(C)C)[C@H](O)[C@H](Cc2ccccc2)NC(=O)[C@@H](NC(=O)OCc2cccc(N)c2)C(C)(C)C)cc1 | 0.6
4 | COc1ccc(CN[C@@H](C(=O)N[C@H](C(=O)NCc2ccc(OC)cc2O)C(C)C)[C@H](O)[C@H](Cc2ccccc2)NC(=O)[C@@H](NC(=O)OCc2cccc3ccccc23)C(C)(C)C)cc1 | 2
5 | COc1ccc(CN[C@@H](C(=O)N[C@H](C(=O)NCc2ccc(OC)cc2OC)C(C)C)[C@H](O)[C@H](Cc2ccccc2)NC(=O)[C@@H](NC(=O)OCc2ccccc2)C(C)C)cc1 | > 20
6 | COc1ccc(CN[C@@H](C(=O)N[C@H](C(=O)NCc2ccc(OC)cc2O)C(C)C)[C@H](O)[C@H](Cc2ccccc2)NC(=O)[C@@H](NC(=O)OC(C)(C)C)C(C)(C)C)cc1 | 27
7 | COc1ccc(CN[C@@H](C(=O)N[C@H](C(=O)NCc2ccc(OC)cc2O)C(C)C)[C@H](O)[C@H](Cc2ccccc2)NC(=O)[C@@H](NC(=O)OCc2ccccc2)C(C)(C)C)cc1 | 0.9
8 | COc1ccc(CN[C@@H](C(=O)N[C@H](C(=O)NCc2ccc(OC)cc2O)C(C)C)[C@H](O)[C@H](Cc2ccccc2)NC(=O)[C@@H](NC(=O)OCc2ccccc2)C(C)C)cc1 | 3.3
9 | COc1ccc(CN[C@@H](C(=O)N[C@H](C(=O)NCc2ccc(OC)cc2O)C(C)C)[C@H](O)[C@H](Cc2ccccc2)NC(=O)[C@@H](N)C(C)(C)C)cc1 | 70
10 | COc1ccc(CN[C@@H](C(=O)N[C@H](C(=O)NCc2ccc(OC)cc2O)C(C)C)[C@H](O)[C@H](Cc2ccccc2)NC(=O)[C@@H](NC(=O)Cc2cccc3ccccc23)C(C)(C)C)cc1 | 0.1
11 | COc1ccc(CN[C@@H](C(=O)N[C@H](C(=O)NCc2ccc(OC)cc2O)C(C)C)[C@H](O)[C@H](Cc2ccccc2)NC(=O)[C@@H](NC(=O)OCc2cccc(C)c2)C(C)(C)C)cc1 | 0.5
12 | COc1ccc(CN[C@@H](C(=O)N[C@H](C(=O)NCc2ccccc2O)C(C)C)[C@H](O)[C@H](Cc2ccccc2)NC(=O)[C@@H](NC(=O)OCc2ccccc2)C(C)(C)C)cc1 | 72
